Bioassay records: PubChem, several laboratories
Rows were chosen to be rich in hits. Some 2.5% of all compounds tested hit in one or more screens of this group.
HCV NS3 hel inh: HCV NS3 helicase inhibition; NS3 helicase DNA unwinding, Cy5 molecular beacon fluorescence; AID 1800; inhibition, % at 10.9 µM; 290,000 compounds, 0.56% hits;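 active means inhibition above the mean of all tested compounds plus 3 SD, set per campaign, cut at about 35% in these data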;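 further: 0% = DMSO wells and 100% = thioflavine S control wells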
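System: HCV NS3 helicase fragment; control set: DMSO and thioflavine S; technique: Cy5 fluorescence at 0 and 60 min, beacon hairpin quenching; reagent: beacon DNA duplex substrate plus ATP; replicates: singlicate; schedule: 1 h reaction at 25 °C, ATP-initiated; medium: MOPS buffer pH 6.5 with MgCl2, DTT, Tween20, BSA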
SUMO1 PPI mod: alters human SUMO1 binding to SIM partners. SUMO1 binding to a labelled peptide, TR-FRET, 1 h. P63165. inhibition, % at 20 µM. 360,000 compounds, 0.33% hits. AID 602429; in the data active means inhibition above about 37%
DSG3 Ab inh: human desmoglein-3 autoantibody binding inhibition. P32926. DSG3-coupled beads, scFv-anti-DSG3-GFP binding, flow cytometry; stronger effect = lower value. binding (percent of control), % at 10 µM. 310,000 compounds, 0.48% hits. AID 588358;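 active means binding more than 3 SD below its plate's average and above zero; inconclusive means below that plate limit but binding exactly zero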;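 further: hits lower antibody fragment binding to DSG3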
MBD2 DNA inh: blocks human MBD2 binding to methylated DNA; Q9UBB5; TR-FRET, MBD2 binding to methylated oligonucleotide; inhibition, % at 4.4 µM; 370,000 compounds, 0.31% hits; in the data active means inhibition above about 13%
DNMT1 block: DNMT1 (human) enzyme inhibition. 360,000 compounds, 0.83% hits. P26358. DNMT1 molecular beacon, Hinp1I cleavage, fluorescence. inhibition (reported as % activation of signal), % at 10 µM; in the data active means inhibition above about 50%
UHRF1 binding: UHRF1 methyl-DNA binding inhibition; Q96T88; UHRF1 binding to methylated oligo, TR-FRET; inhibition, % at 4.4 µM; 370,000 compounds, 0.75% hits; AID 687016;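 further: UHRF1 SRA domain binding a hemimethylated CpG hairpin DNA probe; 0% = median of test compound wells and 100% = reference inhibitor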
UHRF1 DNA bind: inhibits human UHRF1 binding to methylated oligonucleotide, MBD2 counter-screen. shares compounds with MBD2 DNA inh. TR-FRET. inhibition, % at 4.4 µM. 1,000 compounds, 25% hits. AID 720530;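 further: UHRF1 SRA domain binding a labeled hemimethylated CpG hairpin DNA; 0% = vehicle only and 100% = reference inhibitor with vehicle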
MBD2 DBD conf: confirmation of human MBD2-DBD methylated oligonucleotide binding inhibitors; shares compounds with MBD2 DNA inh; TR-FRET MBD2-DBD binding to methylated oligonucleotide; inhibition, % at 4.4 µM; 1,000 compounds, 26% hits; AID 720531; in the data active means inhibition above about 14%
Active calls of the source: *. Unless noted, no stated cut-off is given here; in the data, active means inhibition above about 21%; inactive means the rest.

How did Cc1ccc(S(=O)(=O)N2CCOCC2)cc1C(=O)OCC(=O)NCc1ccc2c(c1)OCO2 do in these assays?
SUMO1 PPI mod: -1; DSG3 Ab inh: 86; MBD2 DNA inh: 16*; DNMT1 block: 3; UHRF1 binding: 33*; UHRF1 DNA bind: 6; MBD2 DBD conf: 2

How did O=C(O)c1ccc(-n2c(-c3cc(-c4ccco4)[nH]n3)n[nH]c2=S)cc1 do in these assays?
HCV NS3 hel inh: 9; SUMO1 PPI mod: 27; DSG3 Ab inh: 100; MBD2 DNA inh: 27*; DNMT1 block: 43; UHRF1 binding: 83*; UHRF1 DNA bind: 73*; MBD2 DBD conf: 23*

Results for CCN(CC)CC(=O)NC1CC(C)(C)Cc2c1cnn2-c1ccc(F)cc1 (stereo not drawn) ?
HCV NS3 hel inh: -3; SUMO1 PPI mod: 3; DSG3 Ab inh: 92; MBD2 DNA inh: -6; DNMT1 block: -3; UHRF1 binding: -2

Results for COc1ccc(/C=C(\C#N)C(=O)N2CCOCC2)cc1Br ?
HCV NS3 hel inh: 0; SUMO1 PPI mod: -1; DSG3 Ab inh: 113; MBD2 DNA inh: 41*; DNMT1 block: 2; UHRF1 binding: 1; UHRF1 DNA bind: 4; MBD2 DBD conf: 2

What do the screens show for `C#CCOCCOCCOCCNc1nc(N2CCN(C(=O)[C@H](CCCCN)n3cc([C@@H](N)C(C)CC)nn3)CC2)nc(N2CCN(C(=O)[C@H](CCCCN)n3cc([C@@H](N)C(C)CC)nn3)CC2)n1` (stereo partly drawn)?
MBD2 DNA inh: 16*; UHRF1 binding: 16; UHRF1 DNA bind: 6; MBD2 DBD conf: 3

Results for COc1ccc(-c2cc(C(=O)OCC(=O)NC3CC3)c3ccccc3n2)cc1 ?
SUMO1 PPI mod: -34; DSG3 Ab inh: 90; MBD2 DNA inh: 0; DNMT1 block: 1; UHRF1 binding: 0

How did Cc1cccc(CSc2nnc(CCCCCNC(=O)OC(C)(C)C)o2)c1 do in these assays?
HCV NS3 hel inh: -13; SUMO1 PPI mod: 4; DSG3 Ab inh: 110; MBD2 DNA inh: 4; DNMT1 block: 1; UHRF1 binding: -2

What do the screens show for `CCCc1nc2ccc(C(=O)OC)cn2c1Cc1cccc(F)c1`?
SUMO1 PPI mod: -3; MBD2 DNA inh: 17*; DNMT1 block: 9; UHRF1 binding: 26*; UHRF1 DNA bind: 10; MBD2 DBD conf: 5

Results for COc1cccc(C(c2c(C)[nH]n(-c3ccccc3)c2=O)c2c(C)[nH]n(-c3ccccc3)c2=O)c1OC ?
HCV NS3 hel inh: -3; SUMO1 PPI mod: 8; DSG3 Ab inh: 102; MBD2 DNA inh: 17*; DNMT1 block: -12; UHRF1 binding: 18; UHRF1 DNA bind: 2; MBD2 DBD conf: 1

Results for O=C1CN=C(Nc2ccc(Cl)cc2)N1c1ccccc1 ?
HCV NS3 hel inh: -9; SUMO1 PPI mod: 1; MBD2 DNA inh: 0; DNMT1 block: 1; UHRF1 binding: 2

How did CCOc1ccc(NC(=O)C(C)Sc2nccn2C)cc1 (stereo not drawn) do in these assays?
HCV NS3 hel inh: 11; SUMO1 PPI mod: 0; DSG3 Ab inh: 106; MBD2 DNA inh: 7; DNMT1 block: 2; UHRF1 binding: 2

Results for C=C(C)C(=O)Nc1cccc(C2=NOC3(C2)C[C@H](C(N)=O)N(C(=O)c2ccccc2C(=O)c2ccccc2)C3)c1 (stereo partly drawn) ?
SUMO1 PPI mod: 92*; DSG3 Ab inh: 102; MBD2 DNA inh: 31*; DNMT1 block: 97*; UHRF1 binding: 80*; UHRF1 DNA bind: 67*; MBD2 DBD conf: 42*

How did C=CCn1c(C)cc(C(=O)CSc2nc3ccccc3[nH]2)c1C do in these assays?
HCV NS3 hel inh: 1; SUMO1 PPI mod: 2; DSG3 Ab inh: 96; MBD2 DNA inh: 20*; DNMT1 block: -9; UHRF1 binding: -3; UHRF1 DNA bind: 9; MBD2 DBD conf: 2

How did CC(C)C(NS(=O)(=O)c1cccc2nsnc12)C(=O)N1CCn2c1nc1ccccc12 (stereo not drawn) do in these assays?
HCV NS3 hel inh: -1; SUMO1 PPI mod: -36; DSG3 Ab inh: 102; MBD2 DNA inh: 14*; DNMT1 block: 6; UHRF1 binding: 0; UHRF1 DNA bind: 2; MBD2 DBD conf: 0

What do the screens show for `Cc1ccc(OCC(=O)NNC(=O)C2CCCO2)c(C)c1` (stereo not drawn)?
HCV NS3 hel inh: 15; SUMO1 PPI mod: -1; DSG3 Ab inh: 103; MBD2 DNA inh: 18*; DNMT1 block: 0; UHRF1 binding: 3; UHRF1 DNA bind: 8; MBD2 DBD conf: 1

How did COc1ccc(-c2nn(-c3ccccc3)cc2C(=O)Nc2nccs2)cc1 do in these assays?
HCV NS3 hel inh: -25; SUMO1 PPI mod: 3; DSG3 Ab inh: 99; MBD2 DNA inh: 0; DNMT1 block: -15; UHRF1 binding: 4

Results for Cc1ccc(NC(=O)/C(=C/c2ccncc2)NC(=O)c2ccccc2)cc1 ?
HCV NS3 hel inh: 8; SUMO1 PPI mod: -7; DSG3 Ab inh: 86; MBD2 DNA inh: 1; DNMT1 block: 3; UHRF1 binding: -2

Results for O=C(O)c1cccc(S(=O)(=O)Nc2ccc(Cc3ccncc3)cc2)c1 ?
SUMO1 PPI mod: -2; DSG3 Ab inh: 95; MBD2 DNA inh: -1; DNMT1 block: 2; UHRF1 binding: 6

What do the screens show for `CCCCCC(=O)Nc1cc(S(=O)(=O)O)cc2cc(S(=O)(=O)O)cc(O)c12`?
SUMO1 PPI mod: 119*; MBD2 DNA inh: 97*; DNMT1 block: -19; UHRF1 binding: 99*; UHRF1 DNA bind: 103*; MBD2 DBD conf: 113*

What do the screens show for `CC(C)C(=O)Nc1ccc(NC(=O)c2ccc3c(c2)OCO3)cc1`?
HCV NS3 hel inh: -7; SUMO1 PPI mod: 6; DSG3 Ab inh: 102; MBD2 DNA inh: 1; DNMT1 block: 5; UHRF1 binding: -1

Results for COc1ccc(-c2cc(=O)n(CCC#N)[nH]2)cc1 ?
HCV NS3 hel inh: 3; SUMO1 PPI mod: -1; DSG3 Ab inh: 105; MBD2 DNA inh: 18*; DNMT1 block: -20; UHRF1 binding: 16; UHRF1 DNA bind: 1; MBD2 DBD conf: 0

What do the screens show for `O=C(O)O`?
HCV NS3 hel inh: 0

What do the screens show for `O=C(O)CCc1ccc(-c2cccs2)n1CC(=O)Nc1ccccc1C(F)(F)F`?
HCV NS3 hel inh: 13; SUMO1 PPI mod: 0; DSG3 Ab inh: 97; MBD2 DNA inh: 28*; DNMT1 block: -2; UHRF1 binding: 1; UHRF1 DNA bind: 0; MBD2 DBD conf: 4
